Measured values taken from the M2OR odorant receptor database.

Experiments:
Details in all cases: stereoisomer not certain
UniProt E9PZ66 = target: T1, UniProt E9PZ66
T1 sequence (whole entry): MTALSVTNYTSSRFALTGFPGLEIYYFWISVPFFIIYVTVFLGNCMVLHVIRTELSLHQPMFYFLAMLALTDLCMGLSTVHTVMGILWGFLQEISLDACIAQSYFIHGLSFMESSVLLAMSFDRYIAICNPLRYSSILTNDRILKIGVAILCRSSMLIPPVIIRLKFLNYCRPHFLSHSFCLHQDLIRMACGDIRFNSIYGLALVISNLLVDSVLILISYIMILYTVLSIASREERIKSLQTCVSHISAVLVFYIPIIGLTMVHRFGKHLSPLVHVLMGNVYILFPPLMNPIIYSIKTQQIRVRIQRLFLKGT
Outline: (§1)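 Transient luciferase assays in mammalian cell lines were common, though methods varied by source. The values come from published papers and their supplementary material, with extra details from the original authors when needed. Responsive refers to a measured signal the original authors judged statistically different from baseline, and non-responsive (inactive) to the remainder.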

UniProt E9Q4X7 = target: T2, UniProt E9Q4X7
T2 sequence (whole entry): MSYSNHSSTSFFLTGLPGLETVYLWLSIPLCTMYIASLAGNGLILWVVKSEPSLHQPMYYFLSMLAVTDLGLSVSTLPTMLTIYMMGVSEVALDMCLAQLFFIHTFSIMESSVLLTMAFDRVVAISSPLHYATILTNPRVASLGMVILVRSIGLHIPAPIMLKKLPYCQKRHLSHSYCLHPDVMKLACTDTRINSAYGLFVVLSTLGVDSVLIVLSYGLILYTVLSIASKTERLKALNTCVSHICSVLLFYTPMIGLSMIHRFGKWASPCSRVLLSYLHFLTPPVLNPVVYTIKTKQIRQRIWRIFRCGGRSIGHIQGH
Outline: as §1

UniProt E9Q546 = target: T3, UniProt E9Q546
T3 sequence (whole entry): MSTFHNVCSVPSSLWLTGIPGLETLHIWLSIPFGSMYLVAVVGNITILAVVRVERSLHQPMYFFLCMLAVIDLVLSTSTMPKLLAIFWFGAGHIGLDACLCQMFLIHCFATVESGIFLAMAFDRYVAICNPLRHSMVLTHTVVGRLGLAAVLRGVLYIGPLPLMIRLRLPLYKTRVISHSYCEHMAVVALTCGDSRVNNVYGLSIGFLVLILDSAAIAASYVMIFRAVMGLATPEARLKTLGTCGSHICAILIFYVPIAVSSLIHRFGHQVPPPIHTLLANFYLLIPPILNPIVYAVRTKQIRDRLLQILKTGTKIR
Outline: as §1

UniProt E9Q6Z7 = target: T4, UniProt E9Q6Z7
T4 sequence (whole entry): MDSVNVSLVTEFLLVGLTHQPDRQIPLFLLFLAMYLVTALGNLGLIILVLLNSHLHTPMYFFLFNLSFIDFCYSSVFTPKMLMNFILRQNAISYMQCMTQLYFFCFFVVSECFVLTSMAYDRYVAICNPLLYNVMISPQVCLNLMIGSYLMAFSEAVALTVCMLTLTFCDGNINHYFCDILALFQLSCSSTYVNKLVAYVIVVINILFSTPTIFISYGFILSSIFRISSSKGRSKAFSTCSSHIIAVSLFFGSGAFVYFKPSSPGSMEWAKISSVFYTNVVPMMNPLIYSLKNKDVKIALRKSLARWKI
Outline: as §1

UniProt E9QAT7 = target: T5, UniProt E9QAT7
T5 sequence (whole entry): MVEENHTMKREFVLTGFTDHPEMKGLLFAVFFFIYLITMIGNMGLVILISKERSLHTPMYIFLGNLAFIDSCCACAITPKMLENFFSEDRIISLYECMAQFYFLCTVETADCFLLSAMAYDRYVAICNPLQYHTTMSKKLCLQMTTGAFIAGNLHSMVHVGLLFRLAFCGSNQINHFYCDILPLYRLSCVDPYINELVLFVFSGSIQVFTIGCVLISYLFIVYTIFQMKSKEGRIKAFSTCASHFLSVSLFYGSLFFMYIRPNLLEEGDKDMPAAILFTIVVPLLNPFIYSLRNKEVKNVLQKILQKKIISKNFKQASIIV
Outline: as §1

UniProt E9Q891 = target: UniProt E9Q891
Chain of UniProt E9Q891 (E9Q891 as listed by the source): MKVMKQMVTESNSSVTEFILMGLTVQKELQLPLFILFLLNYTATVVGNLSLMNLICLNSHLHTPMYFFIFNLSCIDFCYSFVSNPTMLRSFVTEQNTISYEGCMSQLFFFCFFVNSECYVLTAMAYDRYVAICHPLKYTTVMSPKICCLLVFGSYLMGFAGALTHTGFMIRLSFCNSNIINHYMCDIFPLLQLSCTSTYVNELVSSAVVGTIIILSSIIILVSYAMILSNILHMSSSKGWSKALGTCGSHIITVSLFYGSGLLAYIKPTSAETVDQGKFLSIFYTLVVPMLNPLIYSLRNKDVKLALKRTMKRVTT
Outline: as §1

UniProt K7N5T5 = target: UniProt K7N5T5
Chain of UniProt K7N5T5 (K7N5T5 as listed by the source): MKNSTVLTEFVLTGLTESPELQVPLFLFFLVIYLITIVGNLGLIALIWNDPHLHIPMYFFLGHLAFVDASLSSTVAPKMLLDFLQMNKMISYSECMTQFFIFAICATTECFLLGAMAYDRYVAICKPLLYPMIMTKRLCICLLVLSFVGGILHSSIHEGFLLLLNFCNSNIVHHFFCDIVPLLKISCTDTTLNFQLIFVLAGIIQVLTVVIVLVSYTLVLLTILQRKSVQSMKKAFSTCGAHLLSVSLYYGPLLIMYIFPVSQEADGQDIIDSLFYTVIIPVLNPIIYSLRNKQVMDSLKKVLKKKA
Outline: as §1

UniProt K7N609 = target: T6, UniProt K7N609
T6 sequence (whole entry): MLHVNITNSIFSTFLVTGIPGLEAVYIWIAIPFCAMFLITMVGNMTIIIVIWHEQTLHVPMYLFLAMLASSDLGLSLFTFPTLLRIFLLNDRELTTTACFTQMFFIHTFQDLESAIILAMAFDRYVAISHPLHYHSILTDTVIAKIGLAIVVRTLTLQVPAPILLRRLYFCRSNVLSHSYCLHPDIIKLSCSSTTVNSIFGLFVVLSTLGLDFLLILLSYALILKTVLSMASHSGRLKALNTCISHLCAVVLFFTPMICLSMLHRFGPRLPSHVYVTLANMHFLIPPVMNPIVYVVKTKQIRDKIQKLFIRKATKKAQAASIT
Outline: as §1

UniProt E9Q9Z6 = target: T7, UniProt E9Q9Z6
T7 sequence (whole entry): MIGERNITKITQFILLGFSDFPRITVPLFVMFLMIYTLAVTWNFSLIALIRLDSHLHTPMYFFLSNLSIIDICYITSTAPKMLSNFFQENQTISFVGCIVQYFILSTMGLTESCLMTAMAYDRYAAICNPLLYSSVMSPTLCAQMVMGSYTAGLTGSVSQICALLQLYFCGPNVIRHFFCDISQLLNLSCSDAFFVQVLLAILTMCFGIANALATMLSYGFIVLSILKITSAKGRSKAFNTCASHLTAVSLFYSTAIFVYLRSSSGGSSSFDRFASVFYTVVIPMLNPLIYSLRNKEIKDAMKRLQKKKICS
Outline: as §1

Measured: odorant receptor agonist call

C=CC(=O)CCCCC
inactive: UniProt E9PZ66 | UniProt E9Q4X7 | UniProt E9Q546 | UniProt E9Q6Z7

Cc1ccc(OC(=O)C(C)C)cc1
inactive: UniProt E9PZ66 | UniProt E9Q4X7 | UniProt E9Q546 | UniProt E9Q6Z7

CCc1occc(=O)c1O
inactive: UniProt E9PZ66 | UniProt E9Q4X7 | UniProt E9Q546 | UniProt E9Q6Z7

Cc1occc1SSc1ccoc1C
inactive: UniProt E9PZ66 | UniProt E9Q4X7 | UniProt E9Q546 | UniProt E9Q6Z7

O=C(OCc1ccccc1)c1ccccc1O
inactive: UniProt E9PZ66 | UniProt E9Q4X7 | UniProt E9Q546 | UniProt E9Q6Z7

CCN(CC)CC
inactive: UniProt E9PZ66 | UniProt E9Q4X7 | UniProt E9Q546 | UniProt E9Q6Z7

OCCc1ccccc1
inactive: UniProt E9PZ66 | UniProt E9Q4X7 | UniProt E9Q546 | UniProt E9Q6Z7

CCCCCCCCC=CC=O
inactive: UniProt E9PZ66 | UniProt E9Q4X7 | UniProt E9Q546 | UniProt E9Q6Z7

CCCC=O
inactive: UniProt E9PZ66 | UniProt E9Q4X7 | UniProt E9Q546 | UniProt E9Q6Z7

CCc1ncc(C)nc1CC
inactive: UniProt E9PZ66 | UniProt E9Q4X7 | UniProt E9Q546 | UniProt E9Q6Z7
active: UniProt E9QAT7

CCCCCC(C=O)=Cc1ccccc1
inactive: UniProt E9PZ66 | UniProt E9Q4X7 | UniProt E9Q546 | UniProt E9Q6Z7

O=C1CCOc2ccccc21
active: UniProt E9Q891
not listed: UniProt E9QAT7 | UniProt E9Q9Z6
inactive: all other assays above

CCCCCCC=CC=O
inactive: UniProt E9PZ66 | UniProt E9Q4X7 | UniProt E9Q546 | UniProt E9Q6Z7

CCCCCCCOC(=O)C(C)C
inactive: UniProt E9PZ66 | UniProt E9Q4X7 | UniProt E9Q546 | UniProt E9Q6Z7

CCCCCCCCCCO
inactive: UniProt E9PZ66 | UniProt E9Q4X7 | UniProt E9Q546 | UniProt E9Q6Z7 | UniProt K7N609

CCCCCOC(=O)CC
inactive: UniProt E9PZ66 | UniProt E9Q4X7 | UniProt E9Q546 | UniProt E9Q6Z7

CCC(C)c1nccnc1OC (configuration not stated)
inactive: UniProt E9PZ66 | UniProt E9Q4X7 | UniProt E9Q546 | UniProt E9Q6Z7 | UniProt E9QAT7

CCC=CCCCCC=O
inactive: UniProt E9PZ66 | UniProt E9Q4X7 | UniProt E9Q546 | UniProt E9Q6Z7

CCCCCOC(=O)CCC
inactive: UniProt E9PZ66 | UniProt E9Q4X7 | UniProt E9Q546 | UniProt E9Q6Z7

C=CC(C)=CCC=C(C)CCC=C(C)C
inactive: UniProt E9PZ66 | UniProt E9Q4X7 | UniProt E9Q546 | UniProt E9Q6Z7

CC1CC=CCCCCCCCCCC(=O)C1 (configuration not stated)
active: UniProt E9Q9Z6
inactive: UniProt E9PZ66 | UniProt E9Q4X7 | UniProt E9Q546 | UniProt E9Q6Z7

CCCCCOC(=O)CCCCC
inactive: UniProt E9PZ66 | UniProt E9Q4X7 | UniProt E9Q546 | UniProt E9Q6Z7 | UniProt K7N609

CCCCCCCC(C)=O
inactive: UniProt E9PZ66 | UniProt E9Q4X7 | UniProt E9Q546 | UniProt E9Q6Z7 | UniProt K7N609

C=C(C)C1CCC(C)C(O)C1 (configuration not stated)
inactive: UniProt E9PZ66 | UniProt E9Q4X7 | UniProt E9Q546 | UniProt E9Q6Z7

C=C(CC)CCCC(C)(C)O
inactive: UniProt E9PZ66 | UniProt E9Q4X7 | UniProt E9Q546 | UniProt E9Q6Z7

CC(CC=O)CCCC(C)(C)O (configuration not stated)
inactive: UniProt E9PZ66 | UniProt E9Q4X7 | UniProt E9Q546 | UniProt E9Q6Z7

COc1cnccn1
inactive: UniProt E9PZ66 | UniProt E9Q4X7 | UniProt E9Q546 | UniProt E9Q6Z7 | UniProt E9QAT7

CCSCC
inactive: UniProt E9PZ66 | UniProt E9Q4X7 | UniProt E9Q546 | UniProt E9Q6Z7

CCC(C)O (configuration not stated)
inactive: UniProt E9PZ66 | UniProt E9Q4X7 | UniProt E9Q546 | UniProt E9Q6Z7

CCCCCCC(C)=O
inactive: UniProt E9PZ66 | UniProt E9Q4X7 | UniProt E9Q546 | UniProt E9Q6Z7 | UniProt K7N609

Cc1c(C)c(C)c(C=O)c(C)c1C
inactive: UniProt E9PZ66 | UniProt E9Q4X7 | UniProt E9Q546 | UniProt E9Q6Z7

CC(C)CCN
inactive: UniProt E9PZ66 | UniProt E9Q4X7 | UniProt E9Q546 | UniProt E9Q6Z7

CC(=O)C=CC1=C(C)CCCC1(C)C
inactive: UniProt E9PZ66 | UniProt E9Q4X7 | UniProt E9Q546 | UniProt E9Q6Z7

COc1ccccc1
inactive: UniProt E9PZ66 | UniProt E9Q4X7 | UniProt E9Q546 | UniProt E9Q6Z7

CC(C)CS
inactive: UniProt E9PZ66 | UniProt E9Q4X7 | UniProt E9Q546 | UniProt E9Q6Z7

c1ccc2ncccc2c1
inactive: UniProt E9PZ66 | UniProt E9Q4X7 | UniProt E9Q546 | UniProt E9Q6Z7

COc1nccnc1C(C)C
inactive: UniProt E9PZ66 | UniProt E9Q4X7 | UniProt E9Q546 | UniProt E9Q6Z7 | UniProt E9QAT7

CCCCCCC(C)O (configuration not stated)
active: UniProt E9Q6Z7
inactive: UniProt E9PZ66 | UniProt E9Q4X7 | UniProt E9Q546

C1CCOCC1
inactive: UniProt E9PZ66 | UniProt E9Q4X7 | UniProt E9Q546 | UniProt E9Q6Z7

CCc1nccnc1CC
active: UniProt E9QAT7
inactive: UniProt E9PZ66 | UniProt E9Q4X7 | UniProt E9Q546 | UniProt E9Q6Z7

O=C([O-])CCCCCCC(=O)[O-].[H+].[H+]
inactive: UniProt E9PZ66 | UniProt E9Q4X7 | UniProt E9Q546 | UniProt E9Q6Z7

COC(OC)c1ccccc1
inactive: UniProt E9PZ66 | UniProt E9Q4X7 | UniProt E9Q546 | UniProt E9Q6Z7

O=c1ccc2ccccc2o1
active: UniProt E9Q891
inactive: UniProt E9Q546 | UniProt K7N5T5 | UniProt K7N609

C=C(C)C1CCC(C)C(=O)C1 (configuration not stated)
inactive: UniProt E9PZ66 | UniProt E9Q4X7 | UniProt E9Q546 | UniProt E9Q6Z7 | UniProt K7N609

CCCCOC=O
inactive: UniProt E9PZ66 | UniProt E9Q4X7 | UniProt E9Q546 | UniProt E9Q6Z7 | UniProt K7N609

CCCCC(C)=O
inactive: UniProt E9PZ66 | UniProt E9Q4X7 | UniProt E9Q546 | UniProt E9Q6Z7 | UniProt K7N609

CCCCCCCCC(=O)O
inactive: UniProt E9PZ66 | UniProt E9Q4X7 | UniProt E9Q546 | UniProt E9Q6Z7 | UniProt K7N609

CCC(=O)O
inactive: UniProt E9PZ66 | UniProt E9Q4X7 | UniProt E9Q546 | UniProt E9Q6Z7 | UniProt K7N609

C=CCOC(=O)CCCCCC
inactive: UniProt E9PZ66 | UniProt E9Q4X7 | UniProt E9Q546 | UniProt E9Q6Z7 | UniProt K7N609

CCCC(=O)C(C)=O
inactive: UniProt E9PZ66 | UniProt E9Q4X7 | UniProt E9Q546 | UniProt E9Q6Z7 | UniProt K7N609

CCCCCCCCCC(=O)[O-].[H+]
active: UniProt E9Q546
inactive: UniProt E9PZ66 | UniProt E9Q4X7 | UniProt E9Q6Z7 | UniProt K7N609

CCCCCCCC(=O)[O-].[H+]
inactive: UniProt K7N609
active: UniProt E9Q546

CCC(=O)C(=O)CC
inactive: UniProt E9PZ66 | UniProt E9Q4X7 | UniProt E9Q546 | UniProt E9Q6Z7 | UniProt K7N609
